Measurements published in ChEMBL document CHEMBL4513216, “Probing the Open Global Health Chemical Diversity Library for Multistage-Active Starting Points for Next-Generation Antimalarials” (ACS Infect Dis, 2020).

Experiment: Toxicity liver stage against HepG2, at 10uM
Type: cell-based
Parameters: test concentration 10 uM, cell line HepG2-A16-CD81EGFP
Settings: human, HepG2-A16-CD81EGFP cells; read-out: INHIBITION
Outline: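 Uninfected HepG2-A16-CD81EGFP cells, 3 × 10^3 per well, 1536-well, plated on prespotted compound at 10 μM final, parasite-free screening media added to match infected plates; puromycin 10 μM positive, DMSO 0.5% negative; run in parallel with 48 h PbLuc assay at 37 °C, 5% CO2; viability by CellTiter-Glo luminescence, normalized to controls.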

| SMILES | cytotoxicity at 10 µM [%] |
| --- | --- |
| c1cc(-c2noc([C@@H]3Cc4nc[nH]c4CN3)n2)ccn1 | -0.873 |
| CCN1CCO[C@@H]2CN(C(=O)COC3CCCC3)C[C@@H]2C1 | 4.32 |
| Cc1cnn(CC2CN(c3ncnc4ccccc34)CCO2)c1 (stereo not given) | 6.57 |
| CC(C)(C)c1nc(CC(=O)N2CCCC(n3cncn3)C2)cs1 (stereo not given) | -11.2 |
| COC(=O)c1ccc(N2CCN(CCC(=O)NC(N)=O)C(C)C2)cc1 (stereo not given) | -6.39 |
| Cc1ccccc1N1CCCN(C(=O)CCc2cccnc2)CC1 | -9.2 |
| Cn1ccc(C(=O)N2CCN(c3cc(C#N)ccn3)CC2)cc1=O | -14.2 |
| CC1=C(C(=O)N2CCOC(Cc3cccc(C(F)(F)F)c3)C2)OCCO1 (stereo not given) | 5.31 |
| CN(CC1CC1)C(=O)c1cc2c(c(S(N)(=O)=O)c1)CCC2 | -51.1 |
| COc1ccc2c(c1)C(C(=O)NCCCN1CCN(C)CC1)CC(=O)N2 (stereo not given) | 11.2 |
| Cc1cc(N2CCCN(C(=O)Cc3ccc(O)c(Cl)c3)CC2)ccn1 | -17.3 |
| Cc1nc2c(c(NC(C)c3nnn[nH]3)n1)Cc1ccccc1OC2 (stereo not given) | 1.07 |
| Cc1ccc(NS(=O)(=O)c2cc3c(c(C(=O)O)c2)OCCO3)cc1C | -15.3 |
| CCN1C[C@H]2CCN(C(=O)C3CCCO3)CC[C@H]2S1(=O)=O (stereo not given in full) | 18 |
| OC1(CN2CCCC2)COCCN(c2cc(C(F)(F)F)ccn2)C1 (stereo not given) | -5.34 |
| O=S1(=O)CCN2C(=N1)Oc1ccc(Cl)cc12 | 13.7 |
| Cc1nc(N2CCC3(CCCNC3=O)C2)nc2c1CCCC2 (stereo not given) | -4.97 |
| Cc1cc(C)c2c(N3CCN(CCN4CCOCC4)CC3)ncnc2n1 | 3.04 |
| CCOCc1nc2c(c(NC(CC)c3ccnn3C)n1)CCNCC2 (stereo not given) | -5.53 |
| Cc1cnc(N2CCc3c(CNc4ccnc(C)n4)cncc3C2)nc1 | -39.1 |
| CCOCc1ccc(CNc2cncc(-n3cccn3)n2)cc1 | 20.8 |
| O=C(CCC(F)(F)F)N1CCCC(CO)(CC2CC2)C1 (stereo not given) | 2.75 |
| CCc1cccc(C)c1NC(=O)C1CC(=O)N(Cc2ccccn2)C1 (stereo not given) | 1.09 |

| SMILES | cytotoxicity at 10 µM [%] |
| --- | --- |
| CCc1ncnc(N2CCCC(c3cc(C(N)=O)[nH]n3)C2)c1F (stereo not given) | -4.68 |
| Cc1nc(C2CN(Cc3ccc(F)cc3Br)CCO2)no1 (stereo not given) | -4.75 |
| Cc1ccc2nc(C3CCCN(CC(C)C)C3)nc(O)c2c1 (stereo not given) | 5.48 |
| O=C(CCNC(=O)C1=Cc2ccccc2OC1)Nc1cccnc1 | -0.956 |
| c1cnnc(N2CCCC2CNCc2noc(C3CC3)n2)c1 (stereo not given) | -7.45 |
| O=C(c1cnc(-c2ccccc2)nc1)N1CCOC2(CCCC2)C1 | -1.39 |
| CCN1CCN(c2ncc(-c3cc(C)no3)c(-c3ccc(C)s3)n2)CC1 | 2.44 |
| CN(C)c1cc(CNC(=O)c2c(F)cccc2F)ccn1 | -18.1 |
| Cn1c(C(F)(F)F)nn(CCNC(=O)Nc2ccccc2F)c1=O | -2.59 |
| CCN1CC2(CCN(C(=O)N(C)C)CC2)COc2ccccc2S1(=O)=O | 6.55 |
| c1cc(CN2CCCC(c3noc(C4CC4)n3)C2)no1 (stereo not given) | -7.57 |
| O=C(NCCc1ccsc1)Nc1cccnc1N1CCCC1 | -6.78 |
| CCC1CN(C(=O)c2cccc(O)c2)CCC(=O)N1Cc1ccccc1 (stereo not given) | 6.78 |
| CN(C)CCn1c([C@@H]2CCCO2)cc2cccnc21 | -25.4 |
| CCn1cc(S(=O)(=O)Nc2cccnc2-n2cccn2)nc1C | 3.21 |
| O=C(NCCc1ccccn1)NC1CCN(c2ccccc2)C1=O (stereo not given) | -2.84 |
| CNC(=O)C1CCC(NC(=O)c2cc(C3CC3)n(C(C)(C)C)n2)CC1 (stereo not given) | 4.74 |
| Cc1nc(CO[C@H]2CN(Cc3cccs3)[C@@H]3COC[C@H]23)cs1 | -2.19 |
| c1cnc2c(C3CCN(Cc4ccsc4)CC3)n[nH]c2n1 | 1.34 |
| CN(C(=O)c1ccc(Cl)cc1)C1CCN(c2ccccn2)CC1 | -21 |
| CN1CCCN(c2cnn(Cc3ccncc3)c(=O)c2)CC1 | 6.75 |
| CCN(C)C(=O)c1cc(-c2ccn(C(C)C)n2)n2ccccc12 | -4.35 |
